# Results from ChEMBL document CHEMBL4007452, “Discovery of an Orally Selective Inhibitor of Signal Transducer and Activator of Transcription 3 Using Advanced Multiple Ligand Simultaneous Docking” (J Med Chem, 2017).
# Calls of active or inactive are those of the source. The rule behind the calls is not given here.
# Assays:
# MCF-10A = experiment: Antiproliferative activity against human MCF10A cells after 24 hrs by MTT assay; format: cell-based
# Summary of the method: (§1)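 Cells were seeded at 3000 per well and incubated 24 h at 37 °C. Compounds were added in triplicate with 10% FBS: 0.1-10 or 0.1-20 µM for cancer lines, 3.125-400 µM for MCF-10A. Viability was read by MTT absorbance at 595 nm, with IC50 fitted from the curves. DMSO stocks were 20 mM.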
# [1] = Antiproliferative activity against human UW426 cells after 24 hrs by MTT assay; format: functional, cell-based; conditions: UW426, 24 h; summary of the method: as §1
# [2] = Antiproliferative activity against human UW288-1 cells after 24 hrs by MTT assay; format: functional, cell-based; conditions: UW288-1, 24 h; summary of the method: as §1
# [3] = Antiproliferative activity against human BkPC-3 cells after 24 hrs by MTT assay; format: functional, cell-based; conditions: BkPC-3, 24 h; summary of the method: as §1
# U2OS = experiment: Antiproliferative activity against human U2OS cells after 24 hrs by MTT assay; format: functional, cell-based; summary of the method: as §1
# MDA-MB-231 [4] = experiment: Effect on total STAT3 level in human MDA-MB-231 cells at 2.5 to 5 uM after 12 hrs by immunoblot analysis; format: ADME, cell-based; conditions: mda-mb-231, 12 h
# Summary of the method: (§2)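 MDA-MB-231 cells at 60–80% confluence were treated 12 h with 10% FBS at 2.5-10 µM or 2.5-5 µM, against a DMSO control. Whole-cell lysates were immunoblotted, with bands quantified as percent of control.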
# [5] = target: T1, Signal transducer and activator of transcription 1-alpha/beta (Homo sapiens) (UniProt P42224); experiment: Inhibition of STAT1 dimerization in human MDA-MB-231 cells assessed as inhibition of STAT1-STAT1 DNA binding activity at 5 uM after 24 hrs by EMSA; format: cell-based
# T1 sequence (whole entry): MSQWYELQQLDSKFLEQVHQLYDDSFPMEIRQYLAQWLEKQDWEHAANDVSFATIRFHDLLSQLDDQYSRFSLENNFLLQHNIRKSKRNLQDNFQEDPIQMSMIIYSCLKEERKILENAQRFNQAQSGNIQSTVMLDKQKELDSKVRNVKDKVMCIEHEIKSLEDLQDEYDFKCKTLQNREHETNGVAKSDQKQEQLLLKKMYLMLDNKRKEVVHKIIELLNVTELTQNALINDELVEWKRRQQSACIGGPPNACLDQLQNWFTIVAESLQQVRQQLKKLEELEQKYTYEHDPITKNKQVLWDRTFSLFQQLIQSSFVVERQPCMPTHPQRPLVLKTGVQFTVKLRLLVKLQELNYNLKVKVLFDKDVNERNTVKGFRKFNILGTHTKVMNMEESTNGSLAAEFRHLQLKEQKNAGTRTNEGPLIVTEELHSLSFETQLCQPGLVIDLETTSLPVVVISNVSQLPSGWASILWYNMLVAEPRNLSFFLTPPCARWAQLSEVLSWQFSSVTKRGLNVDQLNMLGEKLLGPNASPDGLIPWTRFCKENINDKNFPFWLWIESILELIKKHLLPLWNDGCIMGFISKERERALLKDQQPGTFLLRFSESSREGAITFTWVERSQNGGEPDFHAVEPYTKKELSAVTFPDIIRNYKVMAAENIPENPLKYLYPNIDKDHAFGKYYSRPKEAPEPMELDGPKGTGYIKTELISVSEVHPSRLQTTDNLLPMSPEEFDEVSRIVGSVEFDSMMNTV
# Summary of the method: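 MDA-MB-231 cells were treated at 5 µM for 0-24 h before nuclear extract preparation. Extracts were incubated with biotin-labeled probe for 30 min at room temperature, then analysed by EMSA.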
# [6] = target: Epidermal growth factor receptor (Homo sapiens) (UniProt P00533); experiment: Inhibition of EGFR in human UW426 cells assessed as reduction in p-ERK1/2 (T202/Y204) level at 1 to 2.5 uM after 24 hrs by immunoblot analysis; format: cell-based
# Chain of Epidermal growth factor receptor (Homo sapiens) (P00533 whole entry): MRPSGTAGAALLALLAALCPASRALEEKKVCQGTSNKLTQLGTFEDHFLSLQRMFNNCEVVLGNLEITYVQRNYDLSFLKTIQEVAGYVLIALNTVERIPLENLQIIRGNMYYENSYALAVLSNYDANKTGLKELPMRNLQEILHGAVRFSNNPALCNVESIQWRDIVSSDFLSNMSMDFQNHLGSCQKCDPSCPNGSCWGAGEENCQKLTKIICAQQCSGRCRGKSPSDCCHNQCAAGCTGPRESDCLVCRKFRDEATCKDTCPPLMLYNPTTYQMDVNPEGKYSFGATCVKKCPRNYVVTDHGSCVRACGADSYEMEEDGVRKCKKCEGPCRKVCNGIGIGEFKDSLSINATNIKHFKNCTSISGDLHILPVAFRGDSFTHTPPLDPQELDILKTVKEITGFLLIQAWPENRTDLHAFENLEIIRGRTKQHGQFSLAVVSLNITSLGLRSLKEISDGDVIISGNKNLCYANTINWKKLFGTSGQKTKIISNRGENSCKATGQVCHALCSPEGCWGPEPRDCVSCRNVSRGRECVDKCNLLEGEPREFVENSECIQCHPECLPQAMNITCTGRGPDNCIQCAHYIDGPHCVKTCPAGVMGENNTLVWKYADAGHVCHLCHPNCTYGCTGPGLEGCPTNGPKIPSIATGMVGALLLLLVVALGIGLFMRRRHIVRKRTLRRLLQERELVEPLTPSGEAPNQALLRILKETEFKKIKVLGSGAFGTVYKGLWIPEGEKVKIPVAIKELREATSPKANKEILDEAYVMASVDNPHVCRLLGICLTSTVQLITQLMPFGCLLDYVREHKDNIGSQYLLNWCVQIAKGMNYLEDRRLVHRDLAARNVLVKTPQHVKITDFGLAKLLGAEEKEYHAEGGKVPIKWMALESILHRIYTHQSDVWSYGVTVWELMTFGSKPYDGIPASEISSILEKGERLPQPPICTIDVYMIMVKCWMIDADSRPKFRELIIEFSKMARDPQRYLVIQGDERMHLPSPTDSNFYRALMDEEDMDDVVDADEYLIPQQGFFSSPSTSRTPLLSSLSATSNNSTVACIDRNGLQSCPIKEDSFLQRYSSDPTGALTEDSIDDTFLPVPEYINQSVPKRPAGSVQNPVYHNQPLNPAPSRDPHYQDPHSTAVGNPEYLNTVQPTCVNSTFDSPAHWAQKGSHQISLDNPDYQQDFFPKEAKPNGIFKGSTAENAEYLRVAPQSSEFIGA
# Summary of the method: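 UW426 cells at 60–80% confluence were treated 24 h at 1-2.5 µM with 10% FBS, against a DMSO control, then immunoblotted.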
# [7] = target: Epidermal growth factor receptor (Homo sapiens) (UniProt P00533); experiment: Inhibition of EGFR in human MDA-MB-231 cells assessed as reduction in p-Akt level at 2.5 to 5 uM after 12 hrs by immunoblot analysis; format: cell-based; summary of the method: as §2
# Mus musculus [8] = experiment: Acute toxicity in ICR mouse assessed as mortality at 200 to 1000 mg/kg, ip measured up to 2 weeks post-treatment; format: organism-based; conditions: in vivo, 336 h
# Summary of the method: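 ICR mice of both sexes, 7 weeks old, randomized into groups of 10. Each received a single intraperitoneal dose at 200, 400, 600, 800 or 1000 mg/kg.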
# MDA-MB-231 [9] = experiment: Anticancer activity against human MDA-MB-231 cells xenografted in BALB/c nude mouse assessed as reduction in tumor volume at 5 mg/kg, po qd administered for 32 days; format: functional; parameters: scale not given: the % may be the effect or the level left; conditions: in the assay text read “tumor weight” for “tumor volume”
# Mus musculus [10] = experiment: In vivo inhibition of STAT3 in po dosed BALB/c nude mouse xenografted with human MDA-MB-231 assessed as reduction in p-STAT3(Y705) level administered as qd for 32 days by Western blot analysis; format: functional, organism-based
# Summary of the method: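 Whole-cell lysates from MDA-MB-231 xenograft tumors of mice dosed orally at 2.5, 5 or 10 mg/kg were immunoblotted for P-STAT3(Y705), T-STAT3 and GAPDH.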
# [11] = Tmax in Sprague-Dawley rat plasma at 1 mg/kg, iv measured after 24 hrs by UPLC analysis; format: ADME, organism-based
# Summary of the method: (§3)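 Rats dosed i.v. or p.o. Plasma concentrations followed from 2 min to 24 h after dosing. The bioanalytical method was validated to FDA guidelines for selectivity, linearity, LLOQ, accuracy, precision, recovery, matrix effect and stability.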
# [12] = Initial plasma concentration in Sprague-Dawley rat at 1 mg/kg, iv measured after 24 hrs by UPLC analysis; format: ADME, organism-based
# Summary of the method: (§4)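 Rat plasma sampled from 2 min to 24 h after a single i.v. (1 mg/kg) or p.o. (10 mg/kg) dose. Parameters were derived from the concentration-time profiles. The bioanalytical method was validated to FDA guidelines for selectivity, linearity, LLOQ, accuracy, precision, recovery, matrix effect and stability.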
# [13] = Terminal half life in Sprague-Dawley rat plasma at 10 mg/kg, po measured after 24 hrs by UPLC analysis; format: ADME, organism-based; conditions: read-out: beta t1/2 (converted); summary of the method: as §3
# [14] = Tmax in Sprague-Dawley rat plasma at 10 mg/kg, po measured after 24 hrs by UPLC analysis; format: ADME, organism-based; summary of the method: as §3
# Rattus norvegicus = experiment: Apparent volume of distribution in Sprague-Dawley rat plasma at 10 mg/kg, po measured after 24 hrs by UPLC analysis; format: ADME, organism-based; conditions: in vivo; summary of the method: as §4
# [15] = target: T2, Signal transducer and activator of transcription 3 (Homo sapiens, UniProt P40763); conditions: 2.5 to 5 uM
# T2 sequence (P40763 whole entry): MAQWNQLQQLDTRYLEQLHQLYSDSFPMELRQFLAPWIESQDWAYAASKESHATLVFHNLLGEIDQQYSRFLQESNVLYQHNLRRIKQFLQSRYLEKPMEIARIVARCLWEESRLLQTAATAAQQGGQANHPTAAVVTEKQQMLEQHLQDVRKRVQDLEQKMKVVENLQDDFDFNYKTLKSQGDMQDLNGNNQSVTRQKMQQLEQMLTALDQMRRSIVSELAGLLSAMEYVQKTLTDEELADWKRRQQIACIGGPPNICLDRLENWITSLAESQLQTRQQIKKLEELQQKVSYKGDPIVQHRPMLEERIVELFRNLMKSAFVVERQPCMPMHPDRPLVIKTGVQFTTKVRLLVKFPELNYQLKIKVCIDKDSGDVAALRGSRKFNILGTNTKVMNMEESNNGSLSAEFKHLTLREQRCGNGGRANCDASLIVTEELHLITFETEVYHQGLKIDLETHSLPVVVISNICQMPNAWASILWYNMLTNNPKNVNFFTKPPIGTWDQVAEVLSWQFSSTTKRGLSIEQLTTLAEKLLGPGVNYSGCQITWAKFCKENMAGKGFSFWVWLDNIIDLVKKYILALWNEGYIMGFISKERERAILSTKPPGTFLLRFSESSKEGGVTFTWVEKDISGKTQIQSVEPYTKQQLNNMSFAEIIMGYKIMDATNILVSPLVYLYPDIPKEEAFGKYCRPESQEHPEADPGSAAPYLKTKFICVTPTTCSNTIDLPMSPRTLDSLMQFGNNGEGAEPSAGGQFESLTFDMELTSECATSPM
# [16] = target: T2, Signal transducer and activator of transcription 3; conditions: 5 uM
# CCRF S-180 = experiment: Antiproliferative activity against mouse S180 cells after 24 hrs by MTT assay; conditions: CCRF S-180, 24 h
smiles,measurement,setting,value
NS(=O)(=O)c1cccc2c1C(=O)C=C(Nc1ccccc1N1CCNCC1)C2=O,IC50,MCF-10A,129000 nM
same,IC50,[1],1200 nM
same,IC50,[2],2800 nM
same,IC50,[3],5100 nM
same,IC50,U2OS,1500 nM
same,Activity,MDA-MB-231 [4],Non-Toxic
same,inhibition,[5],Active
same,inhibition,[6],inactive
same,inhibition,[7],inactive
same,Activity,Mus musculus [8],Non-Toxic
same,Activity,MDA-MB-231 [9],60%
same,inhibition,Mus musculus [10],Dose-dependent effect
same,Tmax,[11],1.98 min
same,C0 at 24 h,[12],382 ng/mL
same,half-life,[13],119 min
same,Tmax,[14],30 min
same,Vz,Rattus norvegicus,32.0925 L/kg
same,inhibition,[15],Active
same,inhibition,[16],Tde
same,IC50,CCRF S-180,420 nM
